Data from ChEMBL document CHEMBL1143576, “Discovery of 2-arylthiazolidine-4-carboxylic acid amides as a new class of cytotoxic agents for prostate cancer” (J Med Chem, 2005).
pIC50: −log10 of the molar value.

Columns and labels:
LNCaP [1] = test: Antiproliferative activity against prostate cancer LNCaP Cell line using sulforhodamine B(SRB) assay; assay type: functional, cell-based; conditions: Homo sapiens, Prostate gland
Method in brief: (§1)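 Cells seeded at 1000 to 5000 per well, depending on growth rate, and exposed to a range of concentrations for 96 h, in three to five replicates. Stocks were 5 to 20 mM in DMSO, diluted into complete medium. Endpoint cell number was measured by SRB: 10% trichloroacetic acid fixation, 0.4% SRB stain, absorbance at 540 nm.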

PPC-1 = test: Antiproliferative activity against prostate cancer PPC-1 cell line using sulforhodamine B(SRB) assay; assay type: functional, cell-based; conditions: Homo sapiens; method in brief: as §1
DU-145 = test: Antiproliferative activity against prostate cancer DU-145 cell line using sulforhodamine B(SRB) assay; assay type: functional, cell-based; conditions: Homo sapiens; method in brief: as §1
PC-3 [2] = test: Antiproliferative activity against prostate cancer PC-3 cell line using sulforhodamine B(SRB) assay; assay type: functional, cell-based, Homo sapiens; conditions: for pIC50: Homo sapiens, PC-3, read-out: IC50; method in brief: as §1
RH7777 [3] = test: Antiproliferative effect against RH7777 cell line using sulforhodamine B(SRB) assay; assay type: functional, cell-based; conditions: Rattus norvegicus; method in brief: as §1
TSU = test: Antiproliferative activity against prostate cancer TSU-Pr1 cell line using sulforhodamine B(SRB) assay; assay type: functional, cell-based; conditions: Homo sapiens; method in brief: as §1
PC-3 [4] = test: Induction of apoptosis in human PC-3 cell line at 5 uM concentration after 72 hr; assay type: functional
Method in brief: (§2)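 Cells were exposed to compound for 72 h. Cytoplasmic DNA-histone complexes (mono- and oligonucleosomes) were quantified by sandwich ELISA using monoclonal antibodies against DNA and histones. The enrichment factor is the OD405 ratio of treated to untreated cells.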

PC-3 [5] = test: Induction of apoptosis in human PC-3 cell line at 2 uM concentration after 72 hr; assay type: functional; method in brief: as §2
LNCaP [6] = test: Induction of apoptosis in human LNCaP Cell line at 2 uM concentration after 72 hr; assay type: functional; method in brief: as §2
LNCaP [7] = test: Induction of apoptosis in human LNCaP Cell line at 5 uM concentration after 72 hr; assay type: functional; method in brief: as §2
PC-3 [8] = test: Induction of apoptosis in human PC-3 cell line at 10 uM concentration after 72 hr; assay type: functional; method in brief: as §2
PC-3 [9] = test: Induction of apoptosis in human PC-3 cell line at 20 uM concentration after 72 hr; assay type: functional; method in brief: as §2
LNCaP [10] = test: Induction of apoptosis in human LNCaP Cell line 10at uM concentration after 72 hr; assay type: functional; method in brief: as §2
LNCaP [11] = test: Induction of apoptosis in human LNCaP Cell line 20 at uM concentration after 72 hr; assay type: functional; method in brief: as §2
[12] = test system: RH7777 (Rattus norvegicus); test: Antiproliferative effect against RH7777 cell line using sulforhodamine B(SRB) assay; No activity
LNCaP [13] = test: Induction of apoptosis in human LNCaP Cell line at 10 uM concentration after 72 hr; assay type: functional; method in brief: as §2
[14] = test system: RH7777 (Rattus norvegicus); test: Induction of apoptosis in rat RH7777 cell line at 2 uM concentration after 72 hr
RH7777 [15] = test: Induction of apoptosis in rat RH7777 cell line at 5 uM concentration after 72 hr
RH7777 [16] = test: Induction of apoptosis in rat RH7777 cell line at 10 uM concentration after 72 hr

| SMILES | pIC50 (LNCaP [1]) | pIC50 (PPC-1) | pIC50 (DU-145) | pIC50 (PC-3 [2]) | pIC50 (RH7777 [3]) | pIC50 (TSU) | other results |
| --- | --- | --- | --- | --- | --- | --- | --- |
| CCCCCCCCCCCCCCCCCCNC(=O)[C@H]1CSC(c2ccc(F)cc2)N1 (some centres undefined) | 5.72 | 5.68 | 5.24 | 5.17 | 4.76 | 5.27 |  |
| CCCCCCCCCCCCCCCCCCNC(=O)[C@H]1CSC(c2ccc(Br)cc2)N1 (some centres undefined) | 5.29 | 5.43 | 4.86 | 4.76 | < 4.70 | 4.74 |  |
| CCCCCCCCCCCCCCCCCCNC(=O)[C@H]1CSC(CCCCCCCCCCCC)N1 (some centres undefined) | 4.92 | 4.89 | 5.05 | 4.82 | ~4.70 | 4.97 |  |
| CCCCCCCCCCCCCCCCCCNC(=O)[C@H]1CSC(c2ccc(C)cc2)N1 (some centres undefined) | 5.72 | 5.72 | 4.98 | 4.89 | < 4.70 | 5.10 |  |
| CCCCCCCCCCCCCCCCCCNC(=O)c1csc(-c2ccccc2)n1 | < 4.70 | < 4.70 | < 4.70 | < 4.70 | < 4.70 | < 4.70 |  |
| CCCCCCCCCCCCCCCCCCNC(=O)[C@H]1CSC(Cc2ccccc2)N1 (some centres undefined) | 5.36 | 5.40 | 4.82 | 4.79 | < 4.70 | 4.95 |  |
| CCCCCCCCCCCCCCCCCCNC(=O)[C@H]1CSC(c2ccc([N+](=O)[O-])cc2)N1 (some centres undefined) | 5.08 | 4.82 | 4.82 | ~4.70 | ~4.70 | 4.80 |  |
| CCCCCCCCCCCCCCCCCCNC(=O)[C@H]1CSC(c2cccnc2)N1 (some centres undefined) | 5.44 | 5.54 | 5.12 | 5.04 | 4.98 | 5.11 |  |
| CCCCCCCCCCCCCCCCCCNC(=O)[C@H]1CSC(c2ccccc2)N1S(C)(=O)=O (some centres undefined) | < 4.70 | < 4.70 | < 4.70 | < 4.70 | < 4.70 | < 4.70 |  |
| CCCCCCCCCCCCCCCCCCNC(=O)[C@H]1CSC(c2cc(F)cc(F)c2)N1 (some centres undefined) | 4.95 | 4.97 | < 4.70 | < 4.70 | < 4.70 | < 4.70 |  |
| CCCCCCCCCCCCCCCCCCNC(=O)[C@H]1CSC(c2ccc(N(C)C)cc2)N1 (some centres undefined) | 5.80 | 5.96 | 5.28 | 5.22 | < 4.70 | 5.52 |  |
| CCCCCCCCCCCCCCCCCCNC(=O)[C@H]1CSC(c2c(Cl)cccc2Cl)N1 (some centres undefined) | 4.88 | 4.77 | < 4.70 | < 4.70 | < 4.70 | 4.70 |  |
| CCCCCCCCCCCCCCCCCCNC(=O)[C@H]1CSC(c2ccccc2)N1C(C)=O (some centres undefined) | 4.79 | 4.90 | ~4.70 | ~4.70 | < 4.70 | < 4.70 |  |
| CCCCCCCCCCCCCCCCCCNC(=O)[C@H]1CSC(c2cccc(O)c2)N1 (some centres undefined) | 5.77 | 5.92 | 5.24 | 5.17 | 4.51 | 5.40 |  |
| CCCCCCCCCCCCCCCCCCNC(=O)[C@H]1CSC(C2CCCCC2)N1 (some centres undefined) | 4.89 | 5.03 | < 4.70 | < 4.70 | < 4.70 | < 4.70 |  |
| CCCCCCCCCCCCCCCCCCNC(=O)[C@H]1CSC(c2ccc(F)c(Br)c2)N1 (some centres undefined) | 5.52 | 5.33 | 4.95 | 4.87 | 4.70 | 4.85 |  |
| CCCCCCCCCCCCCCCCCCNC(=O)[C@H]1CSC(c2ccc(C#N)cc2)N1 (some centres undefined) | 5.23 | 5.30 | < 4.70 | < 4.70 | < 4.70 | < 4.70 |  |
| CCCCCCCCCCCCCCCCCCNC(=O)[C@H]1CSC(c2c[nH]c3ccccc23)N1 (some centres undefined) | 5.68 | 5.89 | 5.05 | 4.94 | < 4.70 | 5.36 |  |
| CCCCCCCNC(=O)[C@H]1CSC(c2ccccc2)N1 (some centres undefined) | 4.91 | 4.46 | 4.35 | 4.41 | 4.28 | 4.55 |  |
| CCCCCCCCCCCCCCCCCCNC(=O)[C@H]1CSC(c2ccc(-c3ccccc3)cc2)N1 (some centres undefined) | < 4.70 | < 4.70 | < 4.70 | < 4.70 | < 4.70 | < 4.70 |  |
| CCCCCCCCCCCCCCCCCCNC(=O)[C@H]1CSC(c2ccccc2)N1.Cl (some centres undefined) | 5.68 | 5.70 | 5.27 | 5.11 | 4.59 | 5.30 | Apoptosis (PC-3 [4]): 2.3; Apoptosis (PC-3 [5]): 1.4; Apoptosis (LNCaP [6]): 4.5; Apoptosis (LNCaP [7]): 45.2; Apoptosis (PC-3 [8]): 3.4; Apoptosis (PC-3 [9]): 12.7; Apoptosis (LNCaP [10]): 37.1; Apoptosis (LNCaP [11]): 26.1 |
| CCCCCCCCCCCCCCCCCCNC(=O)[C@H]1CSC(c2ccc(OC)cc2)N1 (some centres undefined) | 5.68 | 5.82 | 5.06 | ~4.70 | < 4.70 |  |  |
| CCCCCCCCCCCCCCCCCCNC(=O)[C@H]1CSC(c2ccoc2)N1 (some centres undefined) | 5.77 | 5.96 | 5.18 | 5.09 | 4.98 | 5.38 |  |
| CCCCCCCCCCCCCCCCCCNC(=O)[C@H]1CSC(c2ccc(OC)c(OC)c2)N1 (some centres undefined) | 6.07 | 6.24 | 5.35 | 5.28 | 4.99 | 5.62 |  |
| CCCCCCCCCCCCCCCCCCNC(=O)[C@H]1CSC(c2cc(OC)c(OC)c(OC)c2)N1 (some centres undefined) | 6.09 | 6.32 | 5.41 | 5.40 | 4.94 | 5.62 |  |
| CCCCCCCCCCCCCCCCCCNC(=O)[C@H]1CSC(c2ccc(NC(C)=O)cc2)N1 (some centres undefined) | 5.89 | 6.26 | 5.51 | 5.25 | 4.68 | 6.03 |  |
| CCCCCCCCCCCCCCCCCCCNC(=O)[C@H]1CSC(c2ccccc2)N1.Cl (some centres undefined) | 4.87 | 4.77 | < 4.70 |  |  | < 4.70 | IC50 (PC-3 [2]; pc-3): No activity; IC50 [12]: No activity |
| CCCCCCCCCCCCCCNC(=O)[C@H]1CSC(c2ccccc2)N1.Cl (some centres undefined) | 5.85 | 5.89 | 5.62 | 5.52 | 5.47 | 5.70 | Apoptosis (PC-3 [4]): 18.7; Apoptosis (PC-3 [5]): 1.8; Apoptosis (LNCaP [6]): 14.1; Apoptosis (LNCaP [7]): 75.4; Apoptosis (PC-3 [8]): 54; Apoptosis (LNCaP [13]): 80.7; Apoptosis [14]: 2.6; Apoptosis (RH7777 [15]): 3.2; Apoptosis (RH7777 [16]): 2.5 |
| CC(=O)O[C@H]1C(=O)[C@@]2(C)[C@H]([C@H](OC(=O)c3ccccc3)[C@]3(O)C[C@H](OC(=O)[C@H](O)[C@@H](NC(=O)c4ccccc4)c4ccccc4)C(C)=C1C3(C)C)[C@]1(OC(C)=O)CO[C@@H]1C[C@@H]2O [PACLITAXEL] | 8.70 | 8.47 | 8.57 | 8.47 |  | 8.68 |  |
